Calls of active or inactive are those of the source.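 How the source made its calls, unless noted: active means viability at or under a set limit in both replicates, limit being median viability minus 3 SD (cut at about 48% in these data, passing the limit was not always enough); inconclusive means at or under the limit in just one replicate; inactive means at or above the limit in both replicates.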
What was measured:
[1] = Her2 expression decrease, cell viability multiplex – SKBR3 breast tumor cells, AlphaScreen, ATP viability, primary screen (AID 461;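 active means Her2 level under about 52% in both replicate screens, with viability over 70% of control, limit read from the data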;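 on Her2 level: lower value means less Her2 protein in the cells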;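 on viability: percent of carrier control wells set as 100% viability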); conditions: SKBR3 Her2 protein level, 18-24 h, measured here: SKBR3 viability, ATP luminescence, at 10 µM
[2] = target: Receptor tyrosine-protein kinase erbB-2 (Homo sapiens) (UniProt P04626); assay: as above; conditions: 18-24 h, at 10 µM, stronger effect = lower value
[3] = reduced viability of SK-BR-3 breast cancer cells – cell-based, 24 h, human, pilot screen (AID 572;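 active means viability at or below 10% of carrier control in both of two separate runs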;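 further: compound exposure lasted between 18 and 24 h rather than exactly 24 h; 100% = carrier-treated control wells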); conditions: SK-BR-3 viability, CellTiter-Glo luminescence, at 10 µM, stronger effect = lower value
[4] = HUVEC growth inhibition – cell-based, human, primary screen (AID 575;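 active means viability at or below 30% in both replicate assays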;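 further: 100% = median of untreated cell wells with 0.1% DMSO on each plate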); conditions: HUVEC proliferation, CellTiter-Glo luminescence, 72 h; at 10 µM; stronger effect = lower value
Procedure, shortened: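 Assay system: Primary human umbilical vein endothelial cells | Quantity: 1250 cells per well | Medium: Supplemented EBM, 2% fetal bovine serum | Detection: CellTiter-Glo luminescence measuring cellular ATP | Read-out: % viability vs DMSO wells | Plate: Collagen-coated 384-well format | Times: 72 h exposure, 37 °C, 5% CO2, 30 min RT equilibration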

[5] = H69AR cell proliferation blockers – human, duplicate replicates, primary screen (AID 580); conditions: H69AR lung tumor cells viability, ATP luminescence, 72 h; at 10 µM; stronger effect = lower value;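 further: 100% = mean luminescence of untreated wells and 0% = no signal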
[6] = MRP1 drug-resistance reversers in H69AR cells – cell-based, doxorubicin co-treatment, pilot screen (AID 601;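 active means viability loss from added drug above about 55%, and viability with drug at most 40%, in both replicates, limit read from the data, passing the limit was not always enough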); conditions: CellTiter-Glo, 72 h, at 10 µM; for differential viability (reversal): stronger effect = higher value
[7] = yeast transport mutant growth inhibition pilot in 384-well plates, post-Golgi transport modulator project (AID 636; in the data active means inhibition above about 31%); conditions: absorbance 615 nm, about 18 h, stronger effect = higher value
[8] = growth suppression of yeast trafficking mutant, preliminary HTS, modulators of trafficking downstream of Golgi apparatus project, 1536-format plate, OD 615 nm (AID 637; in the data active means inhibition above about 30%); conditions: yeast transport mutant growth, absorbance 615 nm, 18 h; stronger effect = higher value
[9] = H69AR cells + 2 uM doxorubicin, measured here: viability with 2 uM doxorubicin, stronger effect = lower value
[10] = H69AR cells, compound alone cytotoxicity

Sequence of Receptor tyrosine-protein kinase erbB-2 (Homo sapiens) (P04626 whole entry, looked up): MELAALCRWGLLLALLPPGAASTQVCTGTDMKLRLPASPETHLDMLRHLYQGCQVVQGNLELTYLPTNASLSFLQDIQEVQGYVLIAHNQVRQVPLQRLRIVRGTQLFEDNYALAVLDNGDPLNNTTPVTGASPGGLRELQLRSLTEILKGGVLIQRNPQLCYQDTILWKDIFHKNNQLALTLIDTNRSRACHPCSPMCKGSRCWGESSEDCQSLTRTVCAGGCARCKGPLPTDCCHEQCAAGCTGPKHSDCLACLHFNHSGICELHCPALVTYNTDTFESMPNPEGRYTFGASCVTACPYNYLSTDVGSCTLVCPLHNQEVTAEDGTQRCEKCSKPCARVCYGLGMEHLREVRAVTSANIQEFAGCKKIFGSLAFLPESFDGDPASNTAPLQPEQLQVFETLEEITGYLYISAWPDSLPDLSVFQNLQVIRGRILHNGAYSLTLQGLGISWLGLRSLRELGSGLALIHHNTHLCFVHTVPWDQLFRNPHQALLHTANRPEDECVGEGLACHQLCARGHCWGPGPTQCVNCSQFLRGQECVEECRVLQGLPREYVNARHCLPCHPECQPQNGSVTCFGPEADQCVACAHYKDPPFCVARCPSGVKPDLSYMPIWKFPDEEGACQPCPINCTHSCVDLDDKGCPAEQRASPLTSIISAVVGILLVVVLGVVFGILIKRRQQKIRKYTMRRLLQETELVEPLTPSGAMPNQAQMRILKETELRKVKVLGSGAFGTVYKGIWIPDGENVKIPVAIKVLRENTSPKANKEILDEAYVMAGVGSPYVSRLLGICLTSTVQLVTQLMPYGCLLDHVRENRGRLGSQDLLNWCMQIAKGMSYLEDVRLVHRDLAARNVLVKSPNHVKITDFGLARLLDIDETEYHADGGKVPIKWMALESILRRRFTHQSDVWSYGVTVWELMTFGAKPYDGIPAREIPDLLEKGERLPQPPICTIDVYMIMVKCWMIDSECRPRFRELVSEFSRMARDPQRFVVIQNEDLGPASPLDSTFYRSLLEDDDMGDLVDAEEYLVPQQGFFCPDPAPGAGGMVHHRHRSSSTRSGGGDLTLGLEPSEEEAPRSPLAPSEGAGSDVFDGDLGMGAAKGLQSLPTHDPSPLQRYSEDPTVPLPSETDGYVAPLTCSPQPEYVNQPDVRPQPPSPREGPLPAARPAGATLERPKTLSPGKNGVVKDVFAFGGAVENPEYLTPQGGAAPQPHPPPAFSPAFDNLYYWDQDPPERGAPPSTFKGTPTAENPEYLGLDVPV

Row | SMILES | viability [1] [%] | Her2 level [2] | viability [3] | viability [4] | viability [5] | differential viability (reversal) ([6]; H69AR cells + 2 uM doxorubicin) | viability [6, 9] [%] | viability [6, 10] [%] | inhibition [7] | inhibition [8]
1 | CCCCCCC(C)n1[nH]c(=O)c2c(C)cc(=O)[nH]c21 (stereo not given) | 89.5 | 107% (inactive) | 89.5% (inactive) | 77.7% (inactive) | 94.2% (inactive) | -4.37% (inactive) | 98.6 | 94.2 | -1.73% (inactive) | -7.54% (inactive)
2 | Cc1ccc(-n2nnnc2SCC(=O)N2CCN(C(=O)c3ccco3)CC2)c(C)c1 | 119 | 84.5% (inactive) | 119% (inactive) | 86% (inactive) | 95.5% (inactive) | 0.745% (inactive) | 94.8 | 95.5 | -7.76% (inactive) | -2.18% (inactive)
3 | CCOc1ccc2[nH]c(=O)c(C(c3nnnn3Cc3ccco3)N3CCC(C)CC3)cc2c1 (stereo not given) | 80.5 | 81.5% (inactive) | 80.5% (inactive) | 82.3% (inactive) | 85.7% (inactive) | -1.93% (inactive) | 87.7 | 85.7 | -5.34% (inactive) | 3.02% (inactive)
4 | CCOC(=O)c1[nH]c2ccccc2c1NC(=O)CCN1CCN(C(=O)OCC)CC1 | 110 | 89.5% (inactive) | 110% (inactive) | 81.4% (inactive) | 96.8% (inactive) | 19.1% (inactive) | 77.7 | 96.8 | 1.84% (inactive) | -1.94% (inactive)
5 | CC(=O)NCCOc1cccc(OCCNC(C)=O)c1 | 94.5 | 122% (inactive) | 94.5% (inactive) | 103% (inactive) | 86.3% (inactive) | -5.34% (inactive) | 91.7 | 86.3 | 2.67% (inactive) | -3.17% (inactive)
6 | CCN(CC)CCN1C(=O)C(=O)/C(=C(/O)c2c(C)[nH]c(C(=O)OC)c2C)C1c1ccccc1OC (stereo not given) | 104 | 117% (inactive) | 104% (inactive) | 84.6% (inactive) | 68.3% (inactive) | -21.3% (inactive) | 89.5 | 68.3 | -0.26% (inactive) | -4.5% (inactive)
7 | O=C1N=C(N2CCOCC2)CS1 | 108 | 110% (inactive) | 108% (inactive) | 103% (inactive) | 104% (inactive) | 5.3% (inactive) | 98.3 | 104 | -4.27% (inactive) | -1.45% (inactive)
8 | Cc1cc(Cl)ccc1OCCCC(=O)N1CCOCC1 | 90 | 92.5% (inactive) | 90% (inactive) | 99.5% (inactive) | 87.7% (inactive) | 0.08% (inactive) | 87.6 | 87.7 | -5.39% (inactive) | 11.2% (inactive)
9 | Oc1ccc2[nH]cnc2c1CN1CCCCC1 | 113 | 110% (inactive) | 113% (inactive) | 107% (inactive) | 99.7% (inactive) | 7.21% (inactive) | 92.5 | 99.7 | -5.39% (inactive) | 3.28% (inactive)
10 | Cc1cccc(C)c1NC(=O)N1CCN(C2CCCCC2)CC1 | 111 | 92.5% (inactive) | 111% (inactive) | 109% (inactive) | 104% (inactive) | 12.6% (inactive) | 91.6 | 104 | -8.03% (inactive) | -2.55% (inactive)
11 | CCOC(=O)c1oc2ccccc2c1CSc1nnnn1-c1ccc(C)cc1 | 94.5 | 99% (inactive) | 94.5% (inactive) | 83.2% (inactive) | 69.3% (inactive) | -18.7% (inactive) | 88 | 69.3 | 2.08% (inactive) | -6.98% (inactive)
12 | COc1cccc(CNc2nc3nc(C)c(Cl)c(C)n3n2)c1 | 86.5 | 99.5% (inactive) | 86.5% (inactive) | 95.1% (inactive) | 83.6% (inactive) | 0.33% (inactive) | 83.3 | 83.6 | -4.93% (inactive) | -2.38% (inactive)
13 | Cc1cc(C)n2nc(S(=O)(=O)N(C)Cc3ccccc3)nc2n1 | 80 | 91% (inactive) | 80% (inactive) | 122% (inactive) | 93.4% (inactive) | 4.15% (inactive) | 89.2 | 93.4 | -7.16% (inactive) | -5.67% (inactive)
14 | CCOC(=O)c1ccccc1NC(=O)COC(=O)C1=COCCO1 | 98.5 | 92% (inactive) | 98.5% (inactive) | 96.7% (inactive) | 88.7% (inactive) | -13.3% (inactive) | 102 | 88.7 | -5.81% (inactive) | 3% (inactive)
15 | O=C(CNC1CCCCCC1)Nc1ccc(S(=O)(=O)NC2CC2)cc1 | 100 | 87% (inactive) | 100% (inactive) | 64.8% (inactive) | 93.7% (inactive) | 5.79% (inactive) | 87.9 | 93.7 | -4.53% (inactive) | -0.48% (inactive)
16 | COc1cccc(NC(=O)COc2ccccc2C(N)=O)c1 | 93.5 | 110% (inactive) | 93.5% (inactive) | 83.1% (inactive) | 105% (inactive) | 16% (inactive) | 88.7 | 105 | 0% (inactive) | -7.9% (inactive)
17 | CCOc1cccc(/C(O)=C2/C(=O)C(=O)N(CCN3CCOCC3)C2c2cccnc2)c1 (stereo not given) | 98.5 | 99.5% (inactive) | 98.5% (inactive) | 87.3% (inactive) | 103% (inactive) | 5.18% (inactive) | 98.2 | 103 | -3.68% (inactive) | -3.17% (inactive)
18 | O=C(c1cccc2ccccc12)N1CCC(N2CCN(c3ccccc3)CC2)CC1 | 84 | 90.5% (inactive) | 84% (inactive) | 81.7% (inactive) | 88% (inactive) | -4% (inactive) | 92 | 88 | -1.97% (inactive) | -4.43% (inactive)
19 | COCc1nnc(NC(=O)CCCOc2ccccc2)s1 | 107 | 92% (inactive) | 107% (inactive) | 85.6% (inactive) | 98.5% (inactive) | 10.4% (inactive) | 88.1 | 98.5 | -6.53% (inactive) | -3.97% (inactive)
20 | O=C1CC(c2ccc(F)c(Br)c2)C2=C(CCCC2=O)N1 (stereo not given) | 102 | 85.5% (inactive) | 102% (inactive) | 84.6% (inactive) | 102% (inactive) | 5.7% (inactive) | 96.1 | 102 | -3.95% (inactive) | -4.67% (inactive)
21 | Cc1ccc(CS(=O)(=O)CCC(=O)NCC2CCCO2)cc1 (stereo not given) | 96.5 | 106% (inactive) | 96.5% (inactive) | 116% (inactive) | 93.3% (inactive) | 2.6% (inactive) | 90.7 | 93.3 | -7.03% (inactive) | 7.5% (inactive)
22 | CCOC(=O)c1[nH]nc(N)c1NC(=O)c1ccc(Cl)cc1Cl | 79.5 | 120% (inactive) | 79.5% (inactive) | 89.9% (inactive) | 87.8% (inactive) | 3.99% (inactive) | 83.8 | 87.8 | 3.6% (inactive) | 8.89% (inactive)
23 | CC1(C)CC(=O)c2cnc(NCc3ccco3)nc2C1 | 99 | 107% (inactive) | 99% (inactive) | 114% (inactive) | 96.2% (inactive) | 11% (inactive) | 85.2 | 96.2 | -10.4% (inactive) | -8.83% (inactive)
24 | CCOC(=O)c1ccc(-n2c(=O)[nH]c3ccccc3c2=O)cc1 | 102 | 120% (inactive) | 102% (inactive) | 105% (inactive) | 93.1% (inactive) | 2.73% (inactive) | 90.4 | 93.1 | 3.07% (inactive) | -2.74% (inactive)
25 | CN(C)/C=C(\C#N)c1nc2ccccc2[nH]1 | 85 | 90% (inactive) | 85% (inactive) | 97.6% (inactive) | 98% (inactive) | 20.9% (inactive) | 77 | 98 | 2.37% (inactive) | -8.36% (inactive)
26 | Cc1cccc2cc(CN(CC3CCCO3)C(=O)c3cnccn3)c(=O)[nH]c12 (stereo not given) | 116 | 105% (inactive) | 116% (inactive) | 96.9% (inactive) | 85.1% (inactive) | -2.77% (inactive) | 87.9 | 85.1 | -1.43% (inactive) | -0.67% (inactive)
27 | O=C(CCc1nc2ccccc2[nH]1)Nc1ccc2c(c1)OCO2 | 79 | 126% (inactive) | 79% (inactive) | 48.6% (inactive) | 90.8% (inactive) | -2.33% (inactive) | 93.1 | 90.8 | 0.9% (inactive) | -4.33% (inactive)
28 | COc1ccc2cc(C#N)c(NC(C)C)nc2c1 | 90.5 | 63% (inactive) | 90.5% (inactive) | 90.8% (inactive) | 75.4% (inactive) | -6.05% (inactive) | 81.4 | 75.4 | -2.76% (inactive) | 2.91% (inactive)
29 | CCc1ccccc1OCCCCCNCCO | 85.5 | 91% (inactive) | 85.5% (inactive) | 93.3% (inactive) | 81.8% (inactive) | -5.63% (inactive) | 87.4 | 81.8 | -2.05% (inactive) | -1.5% (inactive)

Source: PubChem BioAssay
